Assay results taken from ChEMBL document CHEMBL4196014, “Highly convergent synthesis and antiviral activity of (E)-but-2-enyl nucleoside phosphonoamidates” (Eur J Med Chem, 2018).
Active and inactive are the calls of the source.

How the values were obtained:
Human betaherpesvirus 5 [1] = assay: Antiviral activity against Human cytomegalovirus AD169 infected in HEL cells assessed as reduction in viral cytopathic effect; format: functional, organism-based; conditions: Human betaherpesvirus 5, AD169, HEL
Summary of the method: (§1)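 Confluent cell monolayers were infected with 100 CCID50 of virus (1 CCID50 is the dose infecting 50% of cultures) with test compound at varying concentrations (100, 20, … μM). CPE was scored once it was complete in untreated infected controls.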

Human betaherpesvirus 5 [2] = assay: Antiviral activity against Human cytomegalovirus Davis infected in HEL cells assessed as reduction in viral cytopathic effect; format: functional, organism-based; conditions: Human betaherpesvirus 5, Davis; summary of the method: as §1
Human alphaherpesvirus 3 [3] = assay: Antiviral activity against Varicella zoster virus Oka infected in HEL cells assessed as reduction in viral plaque formation; format: functional, organism-based; conditions: Human alphaherpesvirus 3, strain Oka vaccine
Summary of the method: (§2)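 Confluent cultures were inoculated with 20 PFU of virus with compound at varying concentrations (100, 20, … μM). Plaques were counted once plaque formation was complete in untreated infected controls.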

Human alphaherpesvirus 3 [4] = assay: Antiviral activity against thymidine kinase deficient Varicella zoster virus 07/1 infected in HEL cells assessed as reduction in viral plaque formation; format: functional, organism-based; conditions: Human alphaherpesvirus 3, 07/1, HEL; summary of the method: as §2
[5] = Cytotoxicity against HEL cells assessed as alteration of cell morphology by microscopic method; format: cell-based; conditions: human
Summary of the method: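 MCC is the lowest compound concentration giving a microscopically visible alteration of cell morphology.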

HEL = assay: Cytostatic activity against HEL cells after 3 days by Coulter counting method; format: cell-based; conditions: human, 72 h
Summary of the method: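 HEL cells were seeded at 5 × 10^3 cells/well and grown for 24 h, then given medium with graded compound concentrations. After 3 days at 37 °C, cells were counted with a Coulter counter.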

[6] = Selectivity index, ratio of CC50 for HEL cells to EC50 for Varicella zoster virus Oka infected in HEL cells; format: toxicity, cell-based; conditions: human, read-out: Ratio CC50/EC50
Summary of the method: (§3)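 SI is CC50 divided by EC50. CC50 comes from the 3-day HEL Coulter-counter growth assay. EC50 comes from the VZV plaque-reduction assay (20 PFU inoculum).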

[7] = Selectivity index, ratio of CC50 for HEL cells to EC50 for thymidine kinase deficient Varicella zoster virus 07/1 infected in HEL cells; format: toxicity, cell-based; conditions: human, read-out: Ratio CC50/EC50; summary of the method: as §3
Human alphaherpesvirus 1 [8] = assay: Antiviral activity against Human simplex virus 1 KOS infected in HEL cells assessed as reduction in viral cytopathic effect; format: functional, organism-based; conditions: Human alphaherpesvirus 1, KOS; summary of the method: as §1
Human alphaherpesvirus 1 [9] = assay: Antiviral activity against thymidine kinase deficient acyclovir-resistant Human simplex virus 1 KOS infected in HEL cells assessed as reduction in viral cytopathic effect; format: functional, organism-based; conditions: Human alphaherpesvirus 1, KOS; summary of the method: as §1
Human alphaherpesvirus 2 = assay: Antiviral activity against Human simplex virus 2 G infected in HEL cells assessed as reduction in viral cytopathic effect; format: functional, organism-based; conditions: Human alphaherpesvirus 2, strain G; summary of the method: as §1
Vaccinia virus = assay: Antiviral activity against Vaccinia virus infected in HEL cells assessed as reduction in viral cytopathic effect; format: functional, organism-based; conditions: Orthopoxvirus vaccinia; summary of the method: as §1
Human coronavirus 229E = assay: Antiviral activity against Human coronavirus 229E infected in HEL cells assessed as reduction in viral cytopathic effect; format: functional, organism-based; summary of the method: as §1
Human respirovirus 3 = assay: Antiviral activity against Human parainfluenza virus 3 infected in African green monkey Vero cells assessed as reduction in viral cytopathic effect; format: functional, organism-based; summary of the method: as §1
[10] = test system: Mammalian orthoreovirus 1; assay: Antiviral activity against Reovirus-1 infected in African green monkey Vero cells assessed as reduction in viral cytopathic effect; format: functional, organism-based; summary of the method: as §1
Sindbis virus = assay: Antiviral activity against Sindbis virus infected in African green monkey Vero cells assessed as reduction in viral cytopathic effect; format: functional, organism-based; summary of the method: as §1
Coxsackievirus B4 [11] = assay: Antiviral activity against Coxsackievirus B4 infected in African green monkey Vero cells assessed as reduction in viral cytopathic effect; format: functional, organism-based; summary of the method: as §1
[12] = test system: Vesicular stomatitis virus; assay: Antiviral activity against Vesicular stomatitis virus infected in human HeLa cells assessed as reduction in viral cytopathic effect; format: functional, organism-based; summary of the method: as §1
Coxsackievirus B4 [13] = assay: Antiviral activity against Human coxsackievirus B4 infected in human HeLa cells assessed as reduction in viral cytopathic effect; format: functional, organism-based; summary of the method: as §1
[14] = test system: Respiratory syncytial virus; assay: Antiviral activity against Respiratory syncytial virus infected in human HeLa cells assessed as reduction in viral cytopathic effect; format: functional, organism-based; summary of the method: as §1
Influenza A virus = assay: Antiviral activity against Influenza A virus (H1N1) infected in MDCK cells assessed as reduction in viral cytopathic effect; format: functional, organism-based
Summary of the method: (§4)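 Nearly confluent MDCK cultures were infected with 100 CCID50 of virus with compound at varying concentrations (100, 20, … μM). CPE was scored when complete in untreated infected controls.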

Influenza A virus H3N2 = assay: Antiviral activity against Influenza A virus H3N2 infected in MDCK cells assessed as reduction in viral cytopathic effect; format: functional, organism-based; summary of the method: as §4
Influenza B virus = assay: Antiviral activity against Influenza B virus infected in MDCK cells assessed as reduction in viral cytopathic effect; format: functional, organism-based; summary of the method: as §4
[15] = test system: Human immunodeficiency virus 1; assay: Antiviral activity against Human immunodeficiency virus 1 LAV1 infected in primary human PBM cells after 6 days by reverse transcriptase activity-based assay; format: functional, organism-based

Cc1cn(C/C=C/CP(=O)(N[C@@H](C)C(=O)OC(C)C)Oc2ccccc2)c(=O)[nH]c1=O (some centres undefined)
1.03 µM: EC50 (Human alphaherpesvirus 3 [4])
13.5 µM: EC50 (Human betaherpesvirus 5 [2])
inactive: Activity (Human respirovirus 3) | Activity [10] | Activity (Sindbis virus) | Activity (Coxsackievirus B4 [11]) | Activity [12] | Activity (Coxsackievirus B4 [13]) | Activity [14] | Activity (Influenza A virus) | Activity (Influenza A virus H3N2) | Activity (Influenza B virus) | Activity [15]
> 22: selectivity ratio [6]
4.59 µM: EC50 (Human alphaherpesvirus 3 [3])
> 100 µM: MCC [5] | CC50 (HEL) | EC50 (Human alphaherpesvirus 1 [8]) | EC50 (Human alphaherpesvirus 1 [9]) | EC50 (Human alphaherpesvirus 2) | EC50 (Vaccinia virus) | EC50 (Human coronavirus 229E)
> 97: selectivity ratio [7]
25.9 µM: EC50 (Human betaherpesvirus 5 [1])
